Bioassay records (PubChem)
Hits are enriched below; roughly 2.2% of the tested compounds scored in any of these assays.
PfG6PD inh: PfG6PD (Plasmodium falciparum) enzyme inhibition; PfGluPho enzyme, NADPH resazurin-diaphorase fluorescence; inhibition, % at 20 µM; hit rate 0.78% among 350,000;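 active = inhibition reaching at least a set limit at 20 µM in the primary screen, cut at about 59% in these data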;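 note: 0% = DMSO wells with substrate and 100% = DMSO wells lacking glucose-6-phosphate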
Exocytosis inh: lytic granule exocytosis inhibition; inhibition, % at 10 µM; AID 651702; TALL-104 LAMP-1 surface exposure, flow cytometry; cells stimulated with thapsigargin and PMA; hit rate 0.66% among 360,000;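 active = inhibition above about 55%, limit read from the data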
ABHD5-PLIN5 inh: ABHD5-PLIN5 protein interaction inhibition; Q00G26+Q8WTS1; Split G. princeps luciferase complementation, luminescence, 4 h; inhibition, % at 4 µM; hit rate 0.78% among 360,000;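 active = inhibition above the mean inhibition across every tested compound plus 3 SD, cut at about 22% in these data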;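 note: 0% = DMSO only wells and the 100% control is not disclosed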
HKDC1 inh: blocks human hexokinase HKDC1 activity; Q2TB90; recombinant HKDC1, G6PDH/diaphorase resazurin coupled fluorescence; inhibition, % at 20 µM; hit rate 0.16% among 340,000; AID 493160;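 active = inhibition above about 35% when tested at 20 µM, limit read from the data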;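 note: plate controls were DMSO wells with enzyme for no effect and DMSO wells lacking enzyme for full effect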
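Assay system – recombinant HKDC1 (HK5) hexokinase enzyme, produced in-house · Input – HKDC1 at 5 µg/mL · Reagent – glucose plus 1 mM ATP as hexokinase substrates · Timing – 90 min reaction incubation at room temperature, dark · Measured by – G6PDH/diaphorase-coupled fluorescence, 1 mM NADP, 100 µM resazurin, 525/613 nm · Benchmarks – DMSO-enzyme wells negative, buffer-substituted wells positive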
PfGluPho conf: confirmation of Plasmodium falciparum G6PD inhibitors | inhibition, % at 20 µM | recombinant PfGluPho, NADPH-diaphorase-resazurin fluorescence | shares compounds with PfG6PD inh | hit rate 34% among 2,400;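 active = inhibition of at least 50% at 20 µM in any single replicate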;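 note: 0% = DMSO with substrate and 100% = DMSO lacking glucose-6-phosphate substrate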
Diaphorase 10uM: counter-screen for P. falciparum G6PD inhibitors: diaphorase inhibitors, oxidizers; shares compounds with PfG6PD inh; diaphorase-coupled resazurin reduction, fluorescence, NADPH 10 uM; inhibition, % at 20 µM; hit rate 39% among 820; AID 504862;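 active = average inhibition reaching 50% or more with the compound at 20 µM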;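 note: resorufin red fluorescence formed as diaphorase reduces resazurin using NADPH; 0% = DMSO with enzyme and 100% = DMSO without enzyme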
Diaph ctr 30uM: inhibits diaphorase or oxidizes, flagging false PfG6PD hits; shares compounds with PfG6PD inh; Diaphorase/resazurin coupled assay, resorufin fluorescence, 30 uM NADPH; inhibition, % at 20 µM; hit rate 29% among 820; AID 504863;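 active = inhibition averaging 50% or more, tested at 20 µM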;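 note: 0% = DMSO with enzyme and 100% = DMSO wells lacking diaphorase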
* = called active by the depositor.

`CCCn1c(C(O)c2ccc(OC)cc2)nc2ccccc21` (configuration not stated) gave PfG6PD inh -13, Exocytosis inh -3, ABHD5-PLIN5 inh -4 and HKDC1 inh -1.
For CC1(C)CC(=O)C2=C(C1)NC(SCC(=O)Nc1ccccc1)=C(C#N)C21CCCCC1 the results were PfG6PD inh 17, Exocytosis inh 6, ABHD5-PLIN5 inh -8 and HKDC1 inh 10.
COc1cc2c(cc1[N+](=O)[O-])-c1ccc([N+](=O)[O-])cc1C2=NNC(N)=S was read as PfG6PD inh 73*, Exocytosis inh 9, ABHD5-PLIN5 inh -1 and PfGluPho conf 22.
O=C([O-])c1ccccc1-[n+]1c(-c2ccccc2)cc(-c2ccccc2)cc1-c1ccccc1 was read as PfG6PD inh -1, Exocytosis inh -6, ABHD5-PLIN5 inh -8 and HKDC1 inh -4.
`CN(C)C(=S)NC(=S)Nc1ccc2ccccc2c1` gave PfG6PD inh 71*, Exocytosis inh 53, ABHD5-PLIN5 inh 6, HKDC1 inh 6 and PfGluPho conf 6.
`Clc1cccc(Cl)c1CNc1ccc(N2CCCC2)cc1` gave PfG6PD inh 96*, HKDC1 inh 9, PfGluPho conf 55*, Diaphorase 10uM -1 and Diaph ctr 30uM -2.
CCCSc1cc(NCCOC(=O)CCC)c([N+](=O)[O-])c2nonc12 was read as PfG6PD inh 36, Exocytosis inh 24, ABHD5-PLIN5 inh -22 and HKDC1 inh 7.
For CC(=O)Nc1ccc(S(=O)(=O)N2CCCN(c3nc(C)cc(C)c3C#N)CC2)cc1 the results were PfG6PD inh -9, Exocytosis inh -9, ABHD5-PLIN5 inh -2 and HKDC1 inh -4.
For CS(=O)(=O)c1nc(S(=O)(=O)c2ccc(Cl)cc2)c(NCCCN2CCCC2=O)s1 the results were PfG6PD inh 3, Exocytosis inh -1, ABHD5-PLIN5 inh -2 and HKDC1 inh -3.
For O=S(=O)(/N=C(\Sc1ccccc1)c1ccccc1)c1ccc(Cl)cc1 the results were PfG6PD inh 10, Exocytosis inh 13, ABHD5-PLIN5 inh -6 and HKDC1 inh 13.
C[C@@H]1COC(=O)[C@@H](Cc2ccc(F)cc2)C/C=C\C[C@@H](CC(=O)N(CCO)Cc2ccccc2)C(=O)N1 was read as PfG6PD inh 9, Exocytosis inh -11, ABHD5-PLIN5 inh -3 and HKDC1 inh -5.
For Cn1c(=O)[nH]c(=O)c2c1nc(SCC(O)CCl)n2Cc1ccccc1 (configuration not stated) the results were PfG6PD inh 2, Exocytosis inh 1, ABHD5-PLIN5 inh 0 and HKDC1 inh -2.
`CCOc1ccc(-c2nc(=S)[nH][nH]2)cc1` gave PfG6PD inh 20, Exocytosis inh 1, ABHD5-PLIN5 inh -5 and HKDC1 inh 6.
O=C(Nc1ccc(F)cc1F)Nc1sccc1-c1nc2ccccc2s1 was read as PfG6PD inh 81*, Exocytosis inh 10, ABHD5-PLIN5 inh -2, HKDC1 inh -1 and PfGluPho conf 0.
C=CCn1c(N)c(C(=O)NCCC2=CCCCC2)sc1=S was read as PfG6PD inh 69*, Exocytosis inh -3, ABHD5-PLIN5 inh -4, HKDC1 inh -1 and PfGluPho conf 29.
`Cn1cc([N+](=O)[O-])c(C(=O)Nc2ccc3nc(-c4ccccc4)[nH]c3c2)n1` gave PfG6PD inh 62*, Exocytosis inh 4, ABHD5-PLIN5 inh 9, HKDC1 inh -4 and PfGluPho conf 33.
Screening CCOc1cc(/C=N/O)cc(Br)c1OCc1ccc(Cl)cc1 returned PfG6PD inh 76*, Exocytosis inh 6, ABHD5-PLIN5 inh -21, HKDC1 inh -3 and PfGluPho conf 4.
CN(C)CCNc1ncnc2oc(-c3ccccc3)c(-c3ccccc3)c12 was read as PfG6PD inh -4, Exocytosis inh 45, ABHD5-PLIN5 inh 15 and HKDC1 inh -4.
Screening Nc1ccc(N2CCCC2)c(S(=O)(=O)Nc2cccc(C(F)(F)F)c2)c1 returned PfG6PD inh 80*, Exocytosis inh 25, ABHD5-PLIN5 inh -18, HKDC1 inh -2 and PfGluPho conf 27.
COc1cccc(/C=N/NC(=O)CCCc2ccc(OC)c(C)c2)c1 was read as PfG6PD inh 77*, Exocytosis inh -2, ABHD5-PLIN5 inh -2, HKDC1 inh 3 and PfGluPho conf 23.
For O=C(Nc1nc2c(s1)CCCC2)c1ccc2ncsc2c1 the results were PfG6PD inh 65*, Exocytosis inh 14, ABHD5-PLIN5 inh -2, HKDC1 inh 1 and PfGluPho conf 9.
For COC(=O)CCCC1=CC2=CC(=O)C(C)(OC(=O)c3cccs3)C(=O)C2=CN1C1CCCC1 (configuration not stated) the results were PfG6PD inh 44, Exocytosis inh 15, ABHD5-PLIN5 inh -14 and HKDC1 inh 15.
For O=S(=O)(c1ccc(Cl)cc1)N1CCN=C1SCc1cccc(Cl)c1 the results were PfG6PD inh 43, Exocytosis inh 2, ABHD5-PLIN5 inh -2 and HKDC1 inh 2.
Screening CCOc1cc(NCc2ccccc2)c2ncn(C(C)C)c2c1 returned PfG6PD inh 66*, Exocytosis inh -6, ABHD5-PLIN5 inh -7, HKDC1 inh 14, PfGluPho conf 48*, Diaphorase 10uM 8 and Diaph ctr 30uM -3.
For Cc1ccc(S(=O)(=O)N2CCN=C2SC(C)c2ccccc2)cc1 (configuration not stated) the results were PfG6PD inh 54, Exocytosis inh -2, ABHD5-PLIN5 inh 1 and HKDC1 inh 8.
CCOC(=O)c1ccc(-n2c(N)c(C(=O)NCc3ccco3)sc2=S)cc1 was read as PfG6PD inh 83*, Exocytosis inh -2, ABHD5-PLIN5 inh -5, HKDC1 inh -12 and PfGluPho conf 38.
For COc1ccc(CN2CCNC(=O)C2CC(=O)N(C)C2CCOCC2)c(F)c1 (configuration not stated) the results were PfG6PD inh -10, Exocytosis inh 3, ABHD5-PLIN5 inh 4 and HKDC1 inh -1.
COc1ccc(Cl)cc1/C=N/NC(=O)c1c(-c2ccccc2)noc1C was read as PfG6PD inh 127*, Exocytosis inh -2, ABHD5-PLIN5 inh 3, HKDC1 inh 4, PfGluPho conf 99*, Diaphorase 10uM 96* and Diaph ctr 30uM 83*.
For Nc1cc2nc[nH]c2cc1N the results were PfG6PD inh 60*, Exocytosis inh -3, ABHD5-PLIN5 inh -7, HKDC1 inh 7 and PfGluPho conf -10.
